# What was measured:
# [1] = system: PAM212 keratinocytes; assay: PAM212 keratinocyte growth inhibition with UVA light; format: cell-based, mouse; details: plus UVA light
# [2] = system: MCF-7 breast carcinoma cell line; details: read-out: IC50, phototoxicity; cited from earlier work
# [3] = known measured logP used in the discussion; ref not given; cited from earlier work
# [4] = Solubility maximum under the assay's conditions; format: physicochemical; details: 37 °C, plasma or biological fluid, kinetic from dmso stock
# [5] = system: plasmid pZeoSV DNA; assay: Plasmid DNA nicking and unwinding assay with UVA light; format: biochemical; details: for Percentage of nicked plasmid: neutral agarose gels
# How it was run: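 pZeoSV plasmid (75 ng per 10 μL) in TE buffer (10 mM Tris–HCl, 1 mM EDTA, pH 8), with test compound added from a 100× DMSO concentrate. UVA (320–400 nm) was given as for the cell cultures: 2.4 mW/cm2, 1.28 J/cm2. Aliquots taken before and after UVA were run on 1.2% neutral (Tris-acetate-EDTA) or alkaline agarose and stained with ethidium bromide. Percent nicked plasmid came from band image analysis.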
structure (smiles),measurement,setting,value
"O=c1ccc2ccc(O)cc2o1 [Compound 1, umbelliferone]",photo-activity on keratinocyte growth (in words),[1],no activity
same,IC50,[2],476 µM
"Cc1cc(=O)oc2c(C)c(O)ccc12 [Compound 12, 4,8-dimethyl-7-hydroxycoumarin]",logP,[3],2.1
"Cc1cc(=O)oc2c(C)c(O)c([N+](=O)[O-])cc12 [Compound 18, 4,8-dimethyl-6-nitro-7-hydroxycoumarin]",photo-activity on keratinocyte growth (in words),[1],no photocytotoxicity
same,solubility,[4],100 µM
"Cc1c(O)ccc2c(C(F)(F)F)cc(=O)oc12 [Compound 37, 4-trifluoromethyl-8-methyl-7-hydroxycoumarin]",photo-activity on keratinocyte growth (in words),[1],inactive
"O=c1cc(C(F)(F)F)c2ccc(O)cc2o1 [Compound 47, 4-trifluoromethyl-7-hydroxycoumarin]",photo-activity on keratinocyte growth (in words),[1],inactive
"C=CCOc1ccc2c(C)c(Br)c(=O)oc2c1C [Compound 58, 4,8-dimethyl-3-bromo-7-allyloxycoumarin]",Percentage of nicked plasmid,[5]; 1 μM coumarin plus UVA light,3.2%
same,Percentage of nicked plasmid,[5]; 10 μM coumarin plus UVA light,12.0%
same,Percentage of nicked plasmid,[5]; 100 μM coumarin plus UVA light,20.2%
same,effect on plasmid DNA (in words),"[5]; plus UVA light, neutral gels",concentration-dependent alteration in migration
"Cc1c(F)c(=O)oc2c(C)c(O)ccc12 [Compound 68, 3-fluoro-4,8-dimethyl-7-hydroxycoumarin]",photo-activity on keratinocyte growth (in words),[1],no activity
"Cc1c(I)c(=O)oc2c(C)c(O)ccc12 [Compound 71, 3-Iodo-4,8-dimethyl-7-hydroxycoumarin]",Percentage of nicked plasmid,[5]; 1 μM coumarin plus UVA light,6.8%
same,Percentage of nicked plasmid,[5]; 10 μM coumarin plus UVA light,80.2%
same,Percentage of nicked plasmid,[5]; 100 μM coumarin plus UVA light,98.6%
same,linearization of the plasmid compared to the 7-allyloxy ethers 14 and 58,[5]; plus UVA light,nearly five times greater linearization
same,effect on plasmid DNA (in words),"[5]; plus UVA light, alkaline gels",Generally similar results
same,effect on plasmid DNA (in words),"[5]; plus UVA light, neutral gels",concentration-dependent alteration in migration

# From paper PMC6656587 (Bioorganic chemistry, 2019)
